Assay outcomes from PubChem.
MPTP inh – permeability transition pore inhibition; isolated mouse mitochondria, Ca2+ swelling absorbance, 30 min; inhibition, % at 10 µM; 360,000 tested, 1.4% active; AID 602449;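 active means inhibition of 50% or more, scaled per plate between neutral and stimulator controls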;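 further: 0% = DMSO wells given calcium and 100% = 1 mM EGTA wells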
MT1-MMP act inh – inhibitors of human MT1-MMP activation; GFP/RFP ratio change, % at 20 µM; 360,000 tested, 0.061% active; P50281; HT1080 RFP-PRO-GFP cells, GFP/RFP ratio fluorescence, overnight; percent of plate control window, DMSO zero;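 active means GFP/RFP ratio change of at least 30% with cell ATP level not reduced by more than half and red fluorescence within 50% of control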
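Read-out: GFP/RFP fluorescence ratio; Test system: RFP-PRO-GFP reporter HT1080 cells; Compound dosing: single-point 20 µM compound, 1% DMSO; Times: overnight compound exposure at 37 °C.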
NR3A LBD binder – modulates the human NR3A ligand-binding domain. 340,000 tested, 2.5% active. AID 1259313. NR3A LBD differential scanning fluorimetry, Tm shift; 0% = protein alone, 100% = glycine-bound protein. Tm shift relative to glycine control, % at 25 µM;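 active means melting temperature shift of at least 10% of the positive control shift, at one fixed dose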
ADAM10 inh – ADAM10 inhibition, QFRET primary screen; 370,000 tested, 0.62% active; O14672; inhibition, % at 7 µM; recombinant ADAM10, EDANS/DABCYL FRET peptide cleavage, 3 h;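 active means inhibition above a per-campaign cutoff equal to the mean of compounds falling between control-based bounds plus 3 SD, cut at about 20% in these data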;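 further: 0% = DMSO wells while the 100% control is not disclosed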
Target sequence (O14672 214-748 limits assumed): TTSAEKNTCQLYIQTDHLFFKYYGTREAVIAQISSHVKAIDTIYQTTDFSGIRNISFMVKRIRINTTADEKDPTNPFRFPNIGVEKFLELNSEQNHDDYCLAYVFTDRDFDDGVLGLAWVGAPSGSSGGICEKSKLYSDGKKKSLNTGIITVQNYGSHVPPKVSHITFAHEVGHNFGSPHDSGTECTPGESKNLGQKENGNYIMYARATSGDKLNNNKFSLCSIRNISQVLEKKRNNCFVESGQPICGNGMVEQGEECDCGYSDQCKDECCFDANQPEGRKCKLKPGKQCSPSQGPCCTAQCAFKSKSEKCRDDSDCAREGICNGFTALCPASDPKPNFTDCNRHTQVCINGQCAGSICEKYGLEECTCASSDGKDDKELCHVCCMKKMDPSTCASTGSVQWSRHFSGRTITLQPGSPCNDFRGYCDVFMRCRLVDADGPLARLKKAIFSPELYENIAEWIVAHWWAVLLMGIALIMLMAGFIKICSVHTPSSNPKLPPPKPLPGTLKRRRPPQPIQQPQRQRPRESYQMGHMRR
ADAM17 inh – inhibitors of human ADAM17; inhibition, % at 6.95 µM; recombinant ADAM17, EDANS/DABCYL FRET peptide cleavage; 370,000 tested, 0.83% active; AID 720648; P78536;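 active means inhibition above the mean of compounds lying between control limits plus 3 SD, set per campaign, cut at about 8.5% in these data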;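 further: 0% = DMSO-only wells as the low control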
SKN-1 inh – C. elegans SKN-1 inhibition; 360,000 tested, 0.49% active; AID 624304; inhibition, % at 21.8 µM; C. elegans VP596 Pgst-4::GFP/RFP ratio, acrylamide-induced, 24 h;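 active means interference check ratio from 0.5 to 1.5 plus GFP to RFP signal ratio inhibition reaching or exceeding a fixed threshold, cut at about 30% in these data, passing the limit was not always enough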
ADAM10 counter – inhibits human ADAM10 in ADAM17 exosite counter-screen; AID 743256; inhibition, % at 6.95 µM; shares compounds with ADAM17 inh; recombinant ADAM10, EDANS/DABCYL FRET peptide cleavage, 3 h; 2,900 tested, 47% active;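 active means mean inhibition over the triplicate runs exceeds the activity threshold set in the earlier primary screen, cut at about 20% in these data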;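 further: 0% = DMSO wells and 100% = marimastat wells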
ADAM17 confirm – human ADAM17 inhibition, confirmation | shares compounds with ADAM17 inh | recombinant ADAM17, EDANS/DABCYL QFRET peptide cleavage | inhibition, % at 6.95 µM | 2,900 tested, 65% active;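 active means mean inhibition across replicates above the hit cutoff set in the primary screen, cut at about 8.5% in these data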;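 further: 0% = DMSO wells and 100% = marimastat wells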
* marks the source's active call; other numbers are inactive results; . = not tested or not shown. Compounds with a hit are over-represented: about 4.7% of the library has one in this group of screens.

SMILES	MPTP inh	MT1-MMP act inh	NR3A LBD binder	ADAM10 inh	ADAM17 inh	SKN-1 inh	ADAM10 counter	ADAM17 confirm
CCCn1c(O)c(N=NC(=O)CNC(=O)Cc2ccc(OC)cc2)c2ccccc21	-2	1	-2	1	9.7*	1	5	6
COc1ccc(C(=O)N(Cc2sccc2C)C2CCS(=O)(=O)C2)cc1 (configuration not stated)	1	-4	-5	0	9.1*	-8	-4	1
O=C(/C=C/c1ccc(Br)cc1)c1ccco1	0	0	-2	-15	-3	16	.	.
COc1cc(OC)cc(-c2c(-c3ccc(F)cc3)c3cc(-c4ccc5c(c4)OCCO5)ccc3n2C)c1	0	-2	-4	-20	-7	13	.	.
CN(C)c1ccc(C(CNS(=O)(=O)c2ccc3ccccc3c2)c2c[nH]c3ccccc23)cc1 (configuration not stated)	-3	1	16*	19	9.1*	14	26*	20*
CC(C)(C)OC(=O)NCc1ccc(NC(=O)c2nc[nH]c2C(=O)N[C@@H](Cc2ccccc2)C(=O)OC(C)(C)C)cc1	0	-2	3	17	8.9*	11	46*	23*
CCc1ccc([C@H]2[C@@H]3C(=O)C[C@@H]4C(=O)N(c5ccccc5)C(=O)[C@@H]4[C@@H]3CN2S(=O)(=O)c2ccc(C)cc2)cc1	-2	3	.	10	8.7*	-1	10	10*
C/C(=N\NC(=O)CNC(=O)C(c1ccccc1)c1ccccc1)c1ccc(C(C)(C)C)cc1	1	2	-14	13	10*	2	4	2
COC(=O)c1nnn(CC(=O)NC(=O)Nc2c(C)cccc2C)c1C(=O)OC	35	0	-7	-7	-3	3	.	.
CCN(CC)C(=O)c1nc[nH]c1C(=O)N(CC)CC	3	4	0	9	9.2*	13	6	4
O=S(=O)(c1ccccc1)N1CCN=C1SCc1ccc(Cl)c(Cl)c1	4	-1	-9	13	5	9	.	.
CCN(CC)C(=O)c1[nH]cnc1C(=O)Nc1ccccc1	-1	-1	0	8	-5	2	.	.
O=C(Oc1ccc(Br)cc1C(=O)/C=C/c1ccccc1F)c1ccco1	7	-4	-3	20	11*	-5	11	5
Cc1ccc(C)c(NC(=O)CN(C)C(=O)c2cccc(Oc3ccccc3)c2)c1	0	7	-2	-3	1	7	.	.
COc1ccc(Nc2oc(COc3ccc(C)cc3)nc2C#N)cc1	12	2	-1	20	6	7	.	.
CC1(C2CCC3(C)OC3C2)CO1 (configuration not stated)	0	1	-4	-11	-1	25	.	.
COc1ccccc1C(=O)NNC(=O)c1ccc2ccccc2c1	1	0	0	4	-2	1	.	.
CC(C)(C)NC(=O)C(c1ccco1)N(C(=O)c1ccc(CN2CCOCC2)o1)c1ccccc1 (configuration not stated)	0	2	-2	9	-4	4	.	.
Cc1ccc(S(=O)(=O)N2C[C@H]3[C@H]4C(=O)N(c5ccccc5)C(=O)[C@H]4CC(=O)[C@H]3[C@@H]2c2ccc(Cl)cc2)cc1	-1	3	.	-1	2	24	.	.
CCOC(=O)C1=C(COC(=O)COc2ccccc2C(C)C)NC(=O)NC1C (configuration not stated)	-1	4	-1	-3	-6	-21	.	.
O=C(CCNC(=O)c1ccccc1Cl)NCc1ccncc1	-1	-4	0	0	-1	5	.	.
C[C@H](NC(=O)c1nc[nH]c1C(=O)N[C@@H](Cc1ccccc1)C(=O)OCc1ccccc1)c1ccccc1	-2	0	-17	16	9	7	.	.
C[C@@H](NC(=O)c1nc[nH]c1C(=O)N[C@@H](Cc1ccccc1)C(=O)OCc1ccccc1)c1ccccc1	-2	3	-15	15	12*	14	30*	17*
O=C(CCNC(=O)c1ccc(Cl)cc1)NCCC1=CCCCC1	1	-2	0	4	8.7*	7	14	9.2*
CCOC(=O)c1ccc(-n2c(O)c(/C=N/NC(=O)C3COc4ccccc4O3)c3ccccc3c2=O)cc1 (configuration not stated)	14	-9	-2	5	10*	11	-31	5
SMILES	MPTP inh	MT1-MMP act inh	NR3A LBD binder	ADAM10 inh	ADAM17 inh	SKN-1 inh	ADAM10 counter	ADAM17 confirm
O=C(NC(=S)Nc1ccccc1C(=O)O)c1ccc2ccccc2c1	2	-1	-1	-47	-19	1	.	.
CCOC(=O)C1=C(O)/C(=C/c2ccc(-c3ccccc3C(=O)O)o2)SC1=Nc1ccc(OC)cc1	0	-27	1	11	9.5*	-30	9	8.8*
O=C(NC(=S)NCc1ccc2c(c1)OCO2)c1ccccc1	-10	0	4	-4	2	8	.	.
O=C1NC[C@H](CCCCN2C[C@H](Cc3ccc(O)cc3)N(Cc3ccccc3)C(=O)C2=O)N(Cc2ccccc2)C1=O	1	1	.	1	-3	13	.	.
COc1ccc(C2CC(=O)c3c(O)cc(O)cc3O2)c(CC=C(C)C)c1OC (configuration not stated)	2	1	8	17	14*	-2	25*	14*
c1ccc2oc(SCc3cn4ccsc4n3)nc2c1	-2	1	1	9	9.2*	-5	7	8
CSc1ccc(CN2CCCN(C)CC2)cc1	0	-2	-1	3	2	6	.	.
CCOc1cc(Br)cc(C(c2c(C(=O)O)[nH]c3ccccc23)c2c(C(=O)O)[nH]c3ccccc23)c1O	3	-1	4	-3	-2	3	.	.
Cc1ccc(OCc2nnc(SCC(=O)Nc3cccc4ccccc34)n2Cc2ccco2)cc1	.	.	.	17	10.0*	.	39*	19*
Nc1nc(Nc2cccc(C(F)(F)F)c2)nc(C(F)(F)F)n1	1	-16	-3	17	15*	-9	23*	16*
COc1ccc(C2CC(=O)c3c(O)cc(O)cc3O2)cc1O (configuration not stated)	-2	0	-8	-12	-1	20	.	.
CCOC(=O)c1c(NC(=O)c2ccccc2C)sc2c1CC(C)(C)OC2	0	-2	2	-9	-6	7	.	.
COc1cccc(N=C2SC(C(=O)Nc3ccc(F)cc3)CC(=O)N2C)c1 (configuration not stated)	1	0	-6	7	10*	-3	25*	11*
N#CCSc1nnc(COc2ccccc2)n1-c1ccccc1	1	8	0	16	11*	-27	-4	-2
COc1ccc(OC)c(NC(=O)C2CC2c2ccccc2)c1 (configuration not stated)	0	-2	-1	-2	4	-23	.	.
